Assay results reported in ChEMBL document CHEMBL1137201, “A virtual screening approach to finding novel and potent antagonists at the melanin-concentrating hormone 1 receptor” (J Med Chem, 2004).

biological target: T1, Melanin-concentrating hormone receptor 1 (Homo sapiens, UniProt Q99705); test: (§1) Binding affinity for Melanin-concentrating hormone 1 receptor expressed in CHO cells; format: cell-based
Method in brief: (§2)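 Scintillation proximity binding: CHO membranes (5 μg) overexpressing MCH-1R with wheat germ agglutinin SPA beads and 0.4 nM 125I-[Phe13,Tyr19]-MCH, 1 h at room temperature. Nonspecific binding was taken with 1 μM MCH. Bound label was scintillation-counted. IC50 came from six-point semilog concentration–response curves.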

T1 sequence (Q99705 whole entry): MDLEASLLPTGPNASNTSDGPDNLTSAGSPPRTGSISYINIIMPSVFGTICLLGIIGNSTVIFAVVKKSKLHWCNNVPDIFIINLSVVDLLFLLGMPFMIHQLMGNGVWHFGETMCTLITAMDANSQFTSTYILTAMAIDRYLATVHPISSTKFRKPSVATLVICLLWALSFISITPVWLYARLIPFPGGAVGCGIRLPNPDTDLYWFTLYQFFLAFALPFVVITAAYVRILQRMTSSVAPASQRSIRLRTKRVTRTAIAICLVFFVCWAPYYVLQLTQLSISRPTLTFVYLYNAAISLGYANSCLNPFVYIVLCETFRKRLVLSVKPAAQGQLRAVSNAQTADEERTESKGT

SMILES | Kb [nM]
O=C(CCCN1CCC(O)(c2ccc(Cl)cc2)CC1)c1ccc(Cl)cc1 | 9
CCCCN(CCCC)c1ccc(CNC[C@H]2CC[C@H](N(C)C(=O)c3cccc4ccccc34)CC2)cc1 | 284

biological target: T1, Melanin-concentrating hormone receptor 1; test: as §1; format: cell-based; method in brief: as §2

SMILES | Ki [nM]
CC[C@H](NC(=O)c1ccc(CC2CCN(Cc3ccc4c(c3)OCO4)CC2)cc1)c1ccc(C(=O)OC)cc1 | ≤ 1500
COc1cc(N2CCN(C[C@H]3C[C@@H]3c3ccccc3)CC2)ccc1Br | < 1000
CC(=O)N[C@@H]1CCN(CCCCN(C(=O)Nc2ccc(F)c(Cl)c2)c2ccc(-c3cccc(C#N)c3)cc2)C1 | < 100

biological target: T1, Melanin-concentrating hormone receptor 1; test: Percent inhibition of Melanin-concentrating hormone 1 receptor expressed in CHO cells at 10 uM; format: cell-based
Method in brief: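 Same SPA radioligand binding setup: CHO MCH-1R membranes with 0.4 nM 125I-[Phe13,Tyr19]-MCH and WGA beads, 1 h at room temperature, 1 μM MCH for nonspecific binding. Compounds were screened at a single 10 μM concentration, and actives were retested in duplicate at 10 μM. Read-out is percent inhibition of specific binding.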

SMILES | inhibition [%]
Cc1cc(N2CCN(C)CC2)nc2ccc(NC(=O)CCC3CCCC3)cc12 | 11.6

biological target: T1, Melanin-concentrating hormone receptor 1; test: Inhibition of Melanin-concentrating hormone 1 receptor expressed in CHO cells; format: cell-based

SMILES | IC50 [nM]
CCN1CCN(c2cc(C)c3cc(NC(=O)COc4cccc(C)c4)ccc3n2)CC1 | 6600
O=C(CNC(=O)OCc1ccccc1)NCC(CCCN1CCC(c2ccccc2)CC1)(c1ccccc1)c1ccccc1 | 5
Cc1cc(N2CCN(C)CC2)nc2ccc(NC(=O)C(C)Oc3ccc(Cl)cc3Cl)cc12 (stereo not given) | 790
CCN1CCN(c2cc(C)c3cc(NC(=O)CSc4ccncc4)ccc3n2)CC1 | 8200
CCN1CCN(c2cc(C)c3cc(NC(=O)C(C)Oc4ccc(Cl)cc4Cl)ccc3n2)CC1 (stereo not given) | 230
O=C1c2cc(OCCC3CCN(Cc4ccc(C5=NCCN5)cc4)CC3)ccc2CCCN1Cc1ccccc1 | 300
CN(C)CC1CCc2cc(NC(=O)c3ccc(-c4ccc(F)cc4)cc3)ccc2C1 (stereo not given) | 5.5
CCN1CCN(c2cc(C)c3cc(NC(=O)CCc4ccc(OC)cc4)ccc3n2)CC1 | 730
COc1ccc(CCC(=O)Nc2ccc3nc(N4CCN(C)CC4)cc(C)c3c2)cc1 | 250
